Data set [1] addresses MAP kinase-interacting serine/threonine-protein kinase 1 (Homo sapiens, UniProt Q9BUB5). Nature of the data set: Inhibition of ERK2-activated full length wild type MNK1a (unknown origin) using biotin-SGSGKRREILSRRPSYR-NH2 as substrate after 2 hrs by HTRF assay. An outline of the steps: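 In-house full-length MNK1a (0.5 nM final) activated by full-length ERK2 (0.5 nM final). Biotin-crebtide 200 nM and ATP 200 µM. Buffer: 50 mM Hepes pH 7.5, 5 mM MgCl2, 0.05% BSA, 0.01% Tween-20, 1 mM DTT, 2.5% DMSO. Reaction run 2 h, then stopped with EDTA/KF buffer holding Eu-anti-phospho-creb (0.23 nM) and streptavidin-XL665 (50 nM). Read by HTRF after overnight development in the dark.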
On the technique in general: Time-resolved FRET reads energy transfer from a long-lived donor to a nearby acceptor.

In data set [2] the target is MAP kinase-interacting serine/threonine-protein kinase 2 (Homo sapiens, UniProt Q9HBH9). Briefly: Inhibition of N-terminal 6His-tagged recombinant human full length wild type MNK2b using biotin-SGSGKRREILSRRPSYR-NH2 as substrate after 1 hr by HTRF assay. Put shortly:
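Commercial full-length wild-type MNK2b at 1 nM final, with biotin-crebtide 200 nM and ATP 200 µM. Buffer: 50 mM Hepes pH 7.5, 5 mM MgCl2, 0.05% BSA, 0.01% Tween-20, 1 mM DTT, 2.5% DMSO. Stop/detection buffer: 20 mM EDTA, 0.1% BSA, 0.4 M KF, with Eu-anti-phospho-creb antibody 0.23 nM and SA-XL665 50 nM. Developed overnight in the dark at room temperature; HTRF read, excitation 320 nm, emission 665 nm.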

Data set [3] addresses Cyclin-dependent kinase 1 (Homo sapiens, UniProt P06493). Briefly: Inhibition of CDK1 (unknown origin).
Data set [4] deals with Cyclin-dependent kinase 2 (Homo sapiens, UniProt P24941). Nature of the data set: Inhibition of CDK2 (unknown origin).
A short description of data set [5]: Lipophilicity, log D of the compound at pH 7.4. Particulars: buffer.
Data set [6] in a line: Solubility of the compound at pH 7.4 by high throughput assay. Particulars: buffer.
Data set [7] deals with MAP kinase-interacting serine/threonine-protein kinase 1/2 (Homo sapiens, UniProt Q9HBH9+Q9BUB5). Nature of the data set: Inhibition of MNK1/2 in human KMS11-luc cells assessed as inhibition of EIF4E phosphorylation at S209 after 3 hrs by quantitative electrochemiluminescence assay. It is filed as cell-based. An outline of the steps:
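KMS11-luc cells seeded at 300,000 cells/well and exposed to compounds for 3 h at 37 °C, 5% CO2, then lysed in well with Triton-based buffer. Lysate captured overnight at 4 °C on blocked ECL plates. Detection: anti-phospho-EIF4E (S209) antibody 1:200 plus sulfo-tag goat anti-rabbit 1:400, 2 h at room temperature, electrochemiluminescence read. Phospho-EIF4E signal normalized to total YB1 for EC50.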

Data set [8] can be described thus: Apparent permeability across apical to basolateral side in human Caco2 cells. The following applies: Caco-2. For orientation: Caco-2 monolayers are a common model of the intestinal barrier.
Data set [9] is described as follows: Efflux ratio of apparent permeability across basolateral to apical side over apical to basolateral side in human Caco2 cells. Particulars: Caco-2.
A short description of data set [10]: Antiproliferative activity against luciferase expressing human KMS11 cells after 5 days by CellTiter-Glo luminescent assay. Particulars: KMS-11, 120 h. It is filed as functional, cell-based. An outline of the steps: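 KMS11-luc cells seeded at 2500 cells/well; compounds added 2 h after seeding, then incubated 5 days at 37 °C, 5% CO2. CellTiter-Glo added in equal volume, shaken 2 min, kept 10 min dark at room temperature, and luminescence read. EC50 fitted from % inhibition versus concentration (µM) with a four-parameter equation.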
On the technique in general: Cellular ATP, detected with luciferase, serves as a proxy for viable cell number.

Data set [11] deals with Cyclin-dependent kinase 9 (Homo sapiens, UniProt P50750). Nature of the data set: Inhibition of CDK9 (unknown origin).
Data set [12] has as its target Calcium/calmodulin-dependent protein kinase type II subunit delta (Homo sapiens, UniProt Q13557). Briefly: Inhibition of CAMK2D (unknown origin).
Data set [13] deals with T1, Receptor-type tyrosine-protein kinase FLT3 (Homo sapiens, UniProt P36888).
T1 sequence (P36888 whole entry): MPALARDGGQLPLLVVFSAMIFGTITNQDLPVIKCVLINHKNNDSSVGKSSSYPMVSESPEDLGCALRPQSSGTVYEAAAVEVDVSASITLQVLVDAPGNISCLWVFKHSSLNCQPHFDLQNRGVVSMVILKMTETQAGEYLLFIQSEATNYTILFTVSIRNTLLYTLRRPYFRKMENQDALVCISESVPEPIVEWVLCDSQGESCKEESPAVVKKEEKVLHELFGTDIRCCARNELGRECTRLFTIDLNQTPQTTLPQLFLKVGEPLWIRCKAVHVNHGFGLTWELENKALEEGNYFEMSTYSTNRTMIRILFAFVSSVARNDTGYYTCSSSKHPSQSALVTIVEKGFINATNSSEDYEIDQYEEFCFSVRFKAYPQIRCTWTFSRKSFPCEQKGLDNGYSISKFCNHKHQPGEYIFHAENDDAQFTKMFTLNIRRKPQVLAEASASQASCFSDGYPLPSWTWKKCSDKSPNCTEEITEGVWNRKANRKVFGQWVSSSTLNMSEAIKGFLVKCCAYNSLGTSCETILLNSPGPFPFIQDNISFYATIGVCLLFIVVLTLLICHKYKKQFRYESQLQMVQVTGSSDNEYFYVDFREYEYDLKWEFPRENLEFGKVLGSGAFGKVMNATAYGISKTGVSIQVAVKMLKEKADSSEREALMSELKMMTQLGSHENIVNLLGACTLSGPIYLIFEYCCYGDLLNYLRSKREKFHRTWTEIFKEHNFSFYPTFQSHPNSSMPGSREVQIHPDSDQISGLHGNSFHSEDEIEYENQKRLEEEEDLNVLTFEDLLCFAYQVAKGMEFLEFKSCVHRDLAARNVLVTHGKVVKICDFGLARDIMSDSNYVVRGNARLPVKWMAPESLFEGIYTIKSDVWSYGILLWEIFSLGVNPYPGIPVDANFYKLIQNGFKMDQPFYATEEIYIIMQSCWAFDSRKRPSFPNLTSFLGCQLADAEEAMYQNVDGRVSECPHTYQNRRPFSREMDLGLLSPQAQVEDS
Nature of the data set: Inhibition of FLT3 (unknown origin).

Data set [14] concerns the target Serine/threonine-protein kinase pim-2 (Homo sapiens, UniProt Q9P1W9). Nature of the data set: Inhibition of PIM2 (unknown origin).
Data set [15] has as its target Rho-associated protein kinase 2 (Homo sapiens, UniProt O75116). Briefly: Inhibition of ROCK2 (unknown origin).
Data set [16] in a line: Inhibition of CYP450 (unknown origin). It is filed as ADME, Homo sapiens.
A short description of data set [17]: Intrinsic clearance in rat liver microsomes. Type of data set: ADME.
Data set [18] is described as follows: Hepatic extraction ratio in rat liver microsomes. It is filed as ADME. The following applies: read-out: ERH.

Data on nine compounds can be found in ChEMBL document CHEMBL3797138, “Discovery of a Selective and Potent Inhibitor of Mitogen-Activated Protein Kinase-Interacting Kinases 1 and 2 (MNK1/2) Utilizing Structure-Based Drug Design” (J Med Chem, 2016).

Usually IC50 stands for the point on the concentration scale where inhibition reaches its midpoint. The logD is the decadic logarithm of the distribution of all forms, ionised or not, between an organic phase and buffer at a given pH. Lower therefore signals a more hydrophilic compound. By solubility is commonly meant the dissolved amount per volume that the medium holds. A high value points to a readily soluble substance. As a reminder, the EC50 is the concentration giving half of the maximal effect. For orientation: Papp A→B means how fast a substance crosses the layer from the apical side. As a reminder, the efflux ratio is the permeability from basolateral to apical divided by that in the opposite direction, in the common usage.

Converted amounts (≈) assume the structure as drawn. Where only a bound is given, the exact number is not on record here.

Chain of MAP kinase-interacting serine/threonine-protein kinase 1 (Q9BUB5 whole entry): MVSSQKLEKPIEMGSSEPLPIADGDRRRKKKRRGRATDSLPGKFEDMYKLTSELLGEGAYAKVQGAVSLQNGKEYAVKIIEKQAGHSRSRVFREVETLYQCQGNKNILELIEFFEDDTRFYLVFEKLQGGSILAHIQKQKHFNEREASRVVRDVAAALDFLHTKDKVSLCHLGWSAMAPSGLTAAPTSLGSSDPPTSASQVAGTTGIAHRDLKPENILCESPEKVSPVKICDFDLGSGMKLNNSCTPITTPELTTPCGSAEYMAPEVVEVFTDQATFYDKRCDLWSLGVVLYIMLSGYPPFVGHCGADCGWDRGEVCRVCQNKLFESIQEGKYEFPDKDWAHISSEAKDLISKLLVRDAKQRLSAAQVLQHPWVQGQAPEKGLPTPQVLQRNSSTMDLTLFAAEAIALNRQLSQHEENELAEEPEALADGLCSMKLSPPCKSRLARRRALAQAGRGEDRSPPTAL
Chain of MAP kinase-interacting serine/threonine-protein kinase 2 (Q9HBH9 whole entry): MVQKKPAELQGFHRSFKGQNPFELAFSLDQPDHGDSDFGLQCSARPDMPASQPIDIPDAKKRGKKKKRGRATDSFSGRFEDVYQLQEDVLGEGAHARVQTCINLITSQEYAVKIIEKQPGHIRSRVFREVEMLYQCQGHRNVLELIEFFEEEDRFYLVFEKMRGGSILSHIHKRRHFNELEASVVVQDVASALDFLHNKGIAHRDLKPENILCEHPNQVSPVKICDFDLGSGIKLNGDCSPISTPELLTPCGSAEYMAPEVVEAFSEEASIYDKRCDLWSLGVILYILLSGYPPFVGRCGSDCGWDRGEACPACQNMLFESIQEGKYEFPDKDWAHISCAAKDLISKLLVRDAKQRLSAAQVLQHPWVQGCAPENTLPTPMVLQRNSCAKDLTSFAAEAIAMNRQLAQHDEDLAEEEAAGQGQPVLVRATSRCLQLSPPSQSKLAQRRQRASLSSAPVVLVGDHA
Chain of Cyclin-dependent kinase 1 (P06493 whole entry): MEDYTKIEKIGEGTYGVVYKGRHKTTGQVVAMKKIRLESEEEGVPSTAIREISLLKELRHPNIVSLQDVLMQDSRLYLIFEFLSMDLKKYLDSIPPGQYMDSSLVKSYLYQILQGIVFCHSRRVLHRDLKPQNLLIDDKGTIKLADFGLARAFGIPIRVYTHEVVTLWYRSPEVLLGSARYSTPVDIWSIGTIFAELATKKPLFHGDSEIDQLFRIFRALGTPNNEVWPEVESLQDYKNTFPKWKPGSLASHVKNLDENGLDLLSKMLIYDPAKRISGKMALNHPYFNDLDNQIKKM
Chain of Rho-associated protein kinase 2 (O75116 whole entry): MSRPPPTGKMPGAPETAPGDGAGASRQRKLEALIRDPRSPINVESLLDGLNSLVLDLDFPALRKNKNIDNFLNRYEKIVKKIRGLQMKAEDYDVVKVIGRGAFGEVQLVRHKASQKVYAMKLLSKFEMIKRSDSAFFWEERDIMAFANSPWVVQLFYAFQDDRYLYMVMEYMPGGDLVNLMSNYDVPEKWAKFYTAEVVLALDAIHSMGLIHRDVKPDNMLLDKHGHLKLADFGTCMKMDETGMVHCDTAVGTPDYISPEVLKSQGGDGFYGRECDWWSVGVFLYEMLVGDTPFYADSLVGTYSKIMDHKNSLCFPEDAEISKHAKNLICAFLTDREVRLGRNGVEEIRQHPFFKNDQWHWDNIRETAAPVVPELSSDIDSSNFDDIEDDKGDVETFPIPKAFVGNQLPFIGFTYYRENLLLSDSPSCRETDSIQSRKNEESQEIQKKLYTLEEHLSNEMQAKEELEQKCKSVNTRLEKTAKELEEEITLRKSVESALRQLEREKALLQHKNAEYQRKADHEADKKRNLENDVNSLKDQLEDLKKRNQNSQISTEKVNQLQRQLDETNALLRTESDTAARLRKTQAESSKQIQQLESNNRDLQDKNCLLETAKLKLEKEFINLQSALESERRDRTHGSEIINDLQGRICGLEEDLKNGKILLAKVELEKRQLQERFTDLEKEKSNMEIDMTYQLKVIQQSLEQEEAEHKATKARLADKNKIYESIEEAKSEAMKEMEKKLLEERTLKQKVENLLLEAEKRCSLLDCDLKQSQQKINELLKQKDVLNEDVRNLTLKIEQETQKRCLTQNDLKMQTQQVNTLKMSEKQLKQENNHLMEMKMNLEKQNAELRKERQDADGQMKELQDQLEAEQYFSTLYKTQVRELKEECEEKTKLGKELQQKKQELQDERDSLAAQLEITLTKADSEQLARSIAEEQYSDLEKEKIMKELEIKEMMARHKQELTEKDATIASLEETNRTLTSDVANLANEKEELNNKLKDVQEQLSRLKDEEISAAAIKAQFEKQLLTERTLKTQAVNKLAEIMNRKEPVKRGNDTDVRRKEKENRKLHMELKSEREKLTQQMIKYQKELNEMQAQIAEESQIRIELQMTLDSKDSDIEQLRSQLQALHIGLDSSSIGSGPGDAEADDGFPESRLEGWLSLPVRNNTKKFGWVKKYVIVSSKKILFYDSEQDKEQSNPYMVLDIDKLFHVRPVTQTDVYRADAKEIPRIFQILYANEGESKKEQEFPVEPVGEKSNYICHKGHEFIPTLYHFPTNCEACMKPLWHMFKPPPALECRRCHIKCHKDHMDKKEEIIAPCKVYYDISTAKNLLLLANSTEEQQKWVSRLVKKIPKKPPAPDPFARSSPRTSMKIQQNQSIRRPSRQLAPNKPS
Chain of Cyclin-dependent kinase 9 (P50750 whole entry): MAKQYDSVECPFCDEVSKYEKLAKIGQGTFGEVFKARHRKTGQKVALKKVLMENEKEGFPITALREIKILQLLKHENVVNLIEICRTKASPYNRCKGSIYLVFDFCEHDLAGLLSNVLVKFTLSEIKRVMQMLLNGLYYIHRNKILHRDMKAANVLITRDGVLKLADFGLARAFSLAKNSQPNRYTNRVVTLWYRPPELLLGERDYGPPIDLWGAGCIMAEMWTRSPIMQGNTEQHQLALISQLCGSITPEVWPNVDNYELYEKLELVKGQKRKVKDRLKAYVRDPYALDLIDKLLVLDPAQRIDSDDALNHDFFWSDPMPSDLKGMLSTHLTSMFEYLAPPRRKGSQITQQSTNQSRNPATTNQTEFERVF
Chain of Serine/threonine-protein kinase pim-2 (Q9P1W9 whole entry): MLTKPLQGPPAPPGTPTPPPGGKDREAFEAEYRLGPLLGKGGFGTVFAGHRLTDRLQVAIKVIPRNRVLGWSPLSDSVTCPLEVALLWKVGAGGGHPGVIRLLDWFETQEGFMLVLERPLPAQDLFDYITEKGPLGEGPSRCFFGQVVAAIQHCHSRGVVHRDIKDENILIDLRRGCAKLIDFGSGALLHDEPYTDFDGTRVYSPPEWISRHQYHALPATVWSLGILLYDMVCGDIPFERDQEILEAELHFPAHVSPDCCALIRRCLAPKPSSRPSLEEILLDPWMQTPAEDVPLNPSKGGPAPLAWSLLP
Chain of Calcium/calmodulin-dependent protein kinase type II subunit delta (Q13557 whole entry): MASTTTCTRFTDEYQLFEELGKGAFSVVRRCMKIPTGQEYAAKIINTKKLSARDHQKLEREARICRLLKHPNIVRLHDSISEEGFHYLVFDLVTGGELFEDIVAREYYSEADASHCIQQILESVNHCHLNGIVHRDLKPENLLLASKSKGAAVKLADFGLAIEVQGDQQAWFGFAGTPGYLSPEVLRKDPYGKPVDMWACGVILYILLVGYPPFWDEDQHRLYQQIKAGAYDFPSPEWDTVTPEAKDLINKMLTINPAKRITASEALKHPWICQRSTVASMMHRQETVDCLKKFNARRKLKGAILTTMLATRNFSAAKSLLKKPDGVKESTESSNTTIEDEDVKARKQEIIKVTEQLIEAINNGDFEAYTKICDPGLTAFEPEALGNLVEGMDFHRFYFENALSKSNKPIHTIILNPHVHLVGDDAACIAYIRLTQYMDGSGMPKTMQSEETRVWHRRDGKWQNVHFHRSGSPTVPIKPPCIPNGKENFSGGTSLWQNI

`CN(C)C(=O)c1cccc(-c2cnc(N)c(-c3nc4ccccc4[nH]3)c2)c1`: the 50% inhibitory concentration (IC50) in [1] was 0.036 µM; in data set [2], 0.034 µM; in data set [3], 1 µM; in data set [4], 5.7 µM. The compound also came in with a log distribution coefficient (logD) in data set [5] of 4.2.
As to `CN(C)C(=O)c1cccc(-c2cnc(N)c(-c3nc4cccc(N5CCNCC5)c4[nH]3)c2)c1`, the half-maximal inhibitory concentration (IC50) worked out at 0.004 µM in data set [1], 0.002 µM in data set [2], 1 µM in [3] and 4 µM in [4]. In [6], this compound had a solubility of 102 µM (≈ 45 µg/mL). The same compound returned a logD in data set [5] of 1.8. Also, the concentration giving a half-maximal response (EC50) in data set [7] came out at 0.13 µM. Further, the Papp A→B in data set [8] was 4 ×10⁻⁶ cm/s. Further, the efflux ratio in data set [9] stood at 3.6.
`CC(=O)C1=C(O)C=C2Oc3c(C(N)=O)c(O)cc(O)c3[C@]2(C)C1=O` registered a concentration for a half-maximal effect (EC50) in [10] greater than 10 µM.
With `CN(C)C(=O)c1cccc(-c2cnc(N)c(-c3nc4cccc(N5CCNCC5)c4n3C)n2)c1`, the IC50 came to 0.002 µM in data set [1], 0.001 µM in data set [2], 0.5 µM in [3] and 1.4 µM in [4]. In [6], the concentration in solution (solubility) came to 254 µM (≈ 116 µg/mL). This compound had a log distribution coefficient (logD) in data set [5] of 1.1. Moreover, in [7], the concentration for a half-maximal effect (EC50) came out at 0.005 µM. Also, the apparent permeability from apical to basolateral (Papp A→B) in data set [8] came out at 9 ×10⁻⁶ cm/s. Moreover, the efflux ratio in data set [9] was determined as 2.3.
In the case of `Nc1ncc(-c2ccccc2)cc1-c1nc2ccccc2[nH]1`, the IC50 turned out to be 0.12 µM in data set [1], 0.72 µM in data set [2], 0.16 µM in [3] and 1.3 µM in data set [4]. This compound also showed a logD in data set [5] greater than 4.2.
Turning to `CN(C)C(=O)c1cccc(-c2cnc(N)c(-c3nc4cccc(N5CCNCC5)c4[nH]3)n2)c1`, the IC50 in [1] worked out at 0.08 µM; in data set [2] it was 0.02 µM; in data set [3], 1.7 µM; in [4] it was 11 µM. In data set [6], the solubility was found to be 70 µM (≈ 31 µg/mL). The compound further gave a log distribution coefficient (logD) in data set [5] of 1.9. Besides, the concentration for a half-maximal effect (EC50) in data set [7] was determined as 0.05 µM. For the same compound, in data set [8], the apical-to-basolateral permeability (Papp A→B) was 0.7 ×10⁻⁶ cm/s. Also, the efflux ratio in data set [9] amounted to 87.
For `Nc1ncccc1-c1nc2ccccc2[nH]1`, the IC50 in [1] was 0.7 µM; in data set [2], 0.9 µM; in data set [3], 10 µM; in data set [4], 25 µM. Further, in data set [6], the concentration in solution (solubility) was 300 µM (≈ 63.1 µg/mL). In data set [5], this compound showed a logD of 3.
In the case of `C[C@H]1CN(c2cccc3nc(-c4nc(-c5cc(C(=O)N(C)C)ccn5)cnc4N)n(C)c23)CCN1`, the IC50 in [1] is 0.003 µM; in data set [2] it was 0.003 µM; in data set [3], greater than 25 µM; in data set [4], greater than 25 µM; in data set [11], greater than 25 µM; in data set [12] it was 0.69 µM. Further, the IC50 in data set [13] was 0.28 µM; in [14] it was 0.73 µM; in [15], 0.37 µM; in data set [16], greater than 40 µM. For the same compound, the concentration in solution in [6] (solubility) was 220 µM (≈ 104 µg/mL). Also, the logD in data set [5] stood at 1.9. Moreover, the values for the EC50 in [7] and in data set [10] were 0.0006 µM and 1.7 µM, respectively. Besides, the apparent permeability from apical to basolateral (Papp A→B) in [8] was found to be 5 ×10⁻⁶ cm/s. The efflux ratio in data set [9] worked out at 5. In data set [17], the CLint was determined as 32 µL/min/mg. The hepatic extraction ratio in data set [18] was found to be 0.54.
For the compound `C[C@H]1CN(c2cccc3nc(-c4nc(-c5cccc(C(=O)N(C)C)c5)cnc4N)n(C)c23)CCN1`, the half-maximal inhibitory concentration (IC50) in data set [1] worked out at 0.0015 µM; in data set [2] it was 0.0007 µM; in [3], 1 µM; in [4], 3.4 µM. The EC50 in [7] was found to be 0.003 µM.
